Compounds with a hit are over-represented: about 2% of the library has one in this group of screens.
NR2E3 ag-1: inhibitors of NR2E3-RetCOR corepressor binding, primary screen, NR2E3 agonist project, biochemical, TR-FRET, GST-NR2E3, biotin-RetCOR. 1536-well. 0.12% of 320,000 active. Photoreceptor-specific nuclear receptor (Homo sapiens), Q9Y5X4. inhibition of corepressor binding, % at 4.78 µM. AID 2300, 2010;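 active = percent inhibition above the cutoff of mean plus 3 SD of all tested compounds, set per screening campaign, cut at about 20% in these data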;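 note: 0% = DMSO wells and 100% = biotin wells as full block of FRET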
Target sequence (Q9Y5X4 whole entry, looked up): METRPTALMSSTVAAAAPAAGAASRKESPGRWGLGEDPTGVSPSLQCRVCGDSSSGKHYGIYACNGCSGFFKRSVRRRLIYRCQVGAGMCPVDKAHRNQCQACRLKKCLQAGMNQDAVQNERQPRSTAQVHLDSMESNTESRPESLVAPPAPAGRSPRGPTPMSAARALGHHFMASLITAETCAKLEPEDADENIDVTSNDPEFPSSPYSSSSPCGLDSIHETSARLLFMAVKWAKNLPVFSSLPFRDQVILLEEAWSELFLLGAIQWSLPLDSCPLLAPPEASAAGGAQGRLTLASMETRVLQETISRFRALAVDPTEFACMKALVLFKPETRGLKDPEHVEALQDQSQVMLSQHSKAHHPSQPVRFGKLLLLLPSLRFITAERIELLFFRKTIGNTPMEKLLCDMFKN
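Test system – NR2E3–RetCOR corepressor complex · Quantity – NR2E3 fusion 1.35 nM · Buffer or medium – Tris pH 7.5 · Incubation – Compound–protein incubation for 5 h at 4 °C · Technique – TR-FRET, Eu(K)-anti-GST donor, streptavidin-D2 acceptor, ex 340, em 617/671 nm · Evaluation – percent inhibition of 671/617 nm emission ratio versus biotin and DMSO controls · Plate – 1536-well format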
GAA850 FXN act: FXN promoter activators, primary screen, cell-based, luciferase luminescence, HEK293 lucGAA850; 0.56% of 360,000 active; HEK293 lucGAA850 FXN promoter luciferase reporter, 24 h; percent of 10 µM SAHA response; activation, % at 6 µM; AID 540364, 2011;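 active = activation above the average of all compounds screened plus 3 SD, cutoff fixed separately per campaign, cut at about 7.5% in these data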;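 note: 0% = DMSO wells and 100% = 10 µM SAHA wells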
NR2E3 ag-2: NR2E3 agonists in two-hybrid cells, primary screen, cell-based, luminescence, CHO-S, Gal4-NCOR/VP16-NR2E3; Photoreceptor-specific nuclear receptor (Homo sapiens), Q9Y5X4; luciferase; inhibition of corepressor binding, % at 3.98 µM; 0.35% of 360,000 active; AID 602229, 2012;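 active = inhibition above the mean of all tested compounds plus 3 SD, cut at about 70% in these data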;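 note: 0% = DMSO with NR2E3 transfected cells and 100% = cells lacking NR2E3 construct; higher means lower luciferase signal from less NR2E3 corepressor binding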
Myeloid diff MLP: induction of myeloid progenitor differentiation, primary screen, cell-based, flow cytometry, MLPCN library; ER-HoxA9 myeloid progenitors, lysozyme-GFP differentiation; calls only at 10 µM; 1% of 360,000 active;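 active = normalized GFP-positive differentiation at or above the plate's own cutoff, the solvent-only control mean plus 3 SD; inconclusive = no clear call, values can overlap the other calls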;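 note: cells exposed to compound for four days before flow analysis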
T cell HTS: modulators of CD8 T cell-vesicle binding, primary screen, mouse 2C CD8+ T cells, flow cytometry | 2C CD8+ T cell-vesicle binding; active compounds read low | response (vesicle binding), % at 7 µM | 0.068% of 330,000 active | AID 2052, 2009;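 active = response, share of CD8 T cells binding vesicles, and their 90th percentile fluorescence all below set limits, cut at about 80% in these data, passing the limit was not always enough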;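 note: values below 100% mean blocked vesicle binding to the CD8+ T cells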
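incubation = binding step 1.5 h, 37 °C, antibody labelling 20 min, ice | test system = 2C mouse CD8+ T cells | read-out basis = percent CD8+ FL2 mean versus row control | controls = Peptide-free naked vesicles (low) and QL9 vesicles with 0.7% DMSO vehicle (high) | detection = flow cytometry of vesicle-bound cells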
NR2E3 ag confirm: NR2E3 agonist confirmation in cells, cell-based, luminescence, CHO-S two-hybrid | inhibition, % at 3.98 µM | CHO-S mammalian two-hybrid NR2E3-NCOR, luciferase luminescence | shares compounds with NR2E3 ag-2 | 51% of 2,300 active;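 active = average inhibition above a cutoff equal to the mean inhibition of all tested compounds plus one SD, cut at about 70% in these data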;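 note: 0% = DMSO in NR2E3 cells and 100% = DMSO in cells lacking NR2E3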
GAL4-VP16 luc: GAL4-VP16 reporter modulators, confirmation, counter-screen for NR2E3 agonist project, cell-based, luminescence, CHO-S, high throughput; inhibition, % at 3.98 µM; CHO-S GAL4-VP16 luciferase reporter; shares compounds with NR2E3 ag-2; 29% of 2,300 active;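 active = mean inhibition above a cutoff equal to the average over all tested compounds plus one standard deviation, cut at about 70% in these data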;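 note: luciferase from a UAS reporter driven by GAL4-VP16 transactivation; 0% = DMSO with VP16-transfected cells and 100% = DMSO with cells lacking VP16; higher means less reporter light so more repression of VP16 activity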
Active calls of the source: *; i = inactive; u = inconclusive; x = no result given; + = active, no number.

SMILES | NR2E3 ag-1 | GAA850 FXN act | NR2E3 ag-2 | Myeloid diff MLP | T cell HTS | NR2E3 ag confirm | GAL4-VP16 luc
S=C(NCCc1ccccc1)Nc1cccc2cnccc12 | 1.5 | -0.9 | 74.2* | i | i | 91.4* | 78.6*
Cc1ccccc1-n1c(SCC(=O)NC2CC2)nc2ccccc2c1=O | x | -1.1 | -0.4 | i | x | x | x
S=c1[nH]nc(C2CCCCC2)n1/N=C/C=C/c1ccccc1 | 0.8 | 0.0 | 9.3 | i | 646.0 | x | x
CC1Cn2c(nnc2-c2cccc(Cl)c2)S1 (configuration not stated) | 0.3 | 1.4 | 3.2 | i | 191.8 | x | x
CCCCOc1cc(C)nc(NCc2ccccc2)n1 | 4.9 | -0.6 | -29.6 | i | 177.1 | x | x
c1ccc(-c2ccccc2OCCCCn2ccnc2)cc1 | 1.5 | 0.4 | -46.5 | i | 252.6 | x | x
CN(C)S(=O)(=O)c1cccc(CSCc2cccc(S(=O)(=O)N(C)C)c2)c1 | 5.6 | -2.1 | 87.6* | i | 210.3 | 94.3* | 81.5*
O=C1N[C@H](Cc2ccccc2)COC(=O)[C@H](Cc2ccc(F)cc2)CC/C=C/C[C@H]1CC(=O)N(CCO)Cc1ccccc1 | x | -3.5 | 55.5 | i | 297.0 | 68.7 | -1.5
COC(=O)c1cc(CSc2nc3ccccc3c(=O)n2C)oc1C | 3.6 | -0.2 | 86.7* | i | 308.0 | 82.9* | 71.3*
CC(O)(c1cccnc1)c1nc(-c2ccc(F)c(Cl)c2)cs1 (configuration not stated) | x | 0.7 | 53.3 | i | x | 64.9 | 51.9
CCCCn1c(SCC(=O)c2c(N)n(C3CC3)c(=O)[nH]c2=O)nc2cc(S(N)(=O)=O)ccc21 | x | -0.7 | 0.2 | i | x | x | x
COc1ccccc1-[n+]1c(C)cc(/C=C2\Sc3ccccc3N2C)cc1C | -9.8 | -15.1 | 91.6* | x | i | 96.9* | 82.8*
CN(C)C(CNC(=O)c1cccc(S(=O)(=O)N2CCN(c3ccc(F)cc3)CC2)c1)c1ccccc1 (configuration not stated) | x | -4.0 | 45.9 | i | x | x | x
C#Cc1cccc(Nc2nc(NCc3ccccc3)nc3ccsc23)c1 | x | 3.2 | 61.2 | i | x | 84.2* | 44.3
CCn1c(=O)n(CC)c2cc(N3CCCC3)c(NC(=O)c3cc(Cl)ccc3OC)cc21 | 1.6 | 2.4 | -29.6 | u | 232.9 | x | x
Cn1c2ccccc2c(=O)c2ccc(C#CC3(O)CCCCC3)cc21 | -2.9 | -10.1 | 56.3 | u | 731.5 | 16.9 | -80.9
Cc1onc(-c2ccccc2)c1C(=O)Nc1ncc([N+](=O)[O-])s1 | -0.8 | -2.0 | 101.1* | i | 197.1 | 98.9* | 81.0*
Cn1nnnc1Sc1ncnc2scc(-c3cccc(S(C)(=O)=O)c3)c12 | 4.9 | -9.6 | -14.5 | u | 268.6 | x | x
CN(Cc1cccc2cnccc12)C(=O)c1cc(COc2ccc(F)cc2F)on1 | x | 0.3 | 72.1* | i | x | 53.9 | 55.2
Cc1nnc(NC(=O)c2oc3ccccc3c2C)s1 | 6.0 | 6.2 | -125.3 | i | 174.8 | x | x
O=S(=O)(/C=C/C=C/S(=O)(=O)c1ccccc1)c1ccccc1 | x | -16.1 | 84.7* | x | x | 79.6* | 29.4
COc1ccccc1C(CNC(=O)C1CCN(C(=O)Nc2ccccc2)CC1)N1CCCC1 (configuration not stated) | x | 0.9 | -7.3 | i | x | x | x
OC12CCCCC1C(c1ccc3c(c1)OCO3)N(Cc1ccccc1F)CC2 (configuration not stated) | 2.7 | 1.1 | -20.3 | i | 475.6 | x | x
CC1OC2CC(=O)OC2C2=C1C(=O)c1c(O)cccc1C2=O (configuration not stated) | x | -16.6 | 101.4* | i | x | 97.7* | 97.5*
Cn1nnnc1Sc1ncnc2scc(-c3ccccc3Cl)c12 | 1.1 | -2.0 | 66.4 | i | 768.3 | 34.2 | 52.0
SMILES | NR2E3 ag-1 | GAA850 FXN act | NR2E3 ag-2 | Myeloid diff MLP | T cell HTS | NR2E3 ag confirm | GAL4-VP16 luc
O=C(NC1CCCCCCC1)c1cc(COc2ccc3ncccc3c2)on1 | x | -5.0 | 79.6* | i | x | 95.4* | 87.6*
Fc1ccc(Nc2nc(NCc3ccccc3)nc3ccsc23)cc1 | x | -0.3 | 54.6 | i | x | 59.4 | 41.0
Cc1ccc(S(=O)(=O)Nc2ccc3nc(C)sc3c2)cc1 | 1.9 | -0.5 | 71.9* | i | 300.6 | 88.5* | 75.8*
COc1ccc(-c2nsc3c(N4CCCCC4C)ncnc23)cc1 (configuration not stated) | 6.0 | -15.0 | 93.6* | i | 333.9 | 84.2* | 71.6*
Oc1ccc(N2CCN(Cc3nc4ccccc4[nH]3)CC2)cc1 | -0.3 | 0.1 | -16.7 | i | 460.0 | x | x
CN(C)S(=O)(=O)c1ccc(C(=O)Nc2cc(S(=O)(=O)Nc3ccccc3Cl)ccc2N2CCCCC2)cc1 | 0.4 | 0.8 | 48.5 | i | 205.6 | 84.7* | 63.1
COc1ccc(C(N)c2csc(Nc3ncccn3)n2)cc1 (configuration not stated) | x | -1.0 | -26.7 | i | x | x | x
COCCCNC(=O)CC1C[C@H](C(=O)N2CCCCC2)[C@@]2(C)c3[nH]c4ccc(OC)cc4c3CCN2C1=O (some centres not stated) | x | 0.1 | -9.9 | i | x | x | x
Cc1cc(/C=C2/SC(=S)N(c3cccc(Cl)c3)C2=O)c(C)n1-c1cccnc1 | 1.2 | -1.6 | 63.3 | + | 319.7 | 52.8 | 65.6
CCOC(=O)c1[nH]c(C)c(C(=O)N2CCN(c3ccccc3)CC2)c1C | 2.9 | -0.1 | 1.8 | i | 751.3 | x | x
FC(F)(F)c1cnc(NNC(=S)Nc2ccc(Cl)cc2)c(Cl)c1 | 1.1 | -3.6 | 70.1* | i | 255.1 | 94.1* | 76.8*
NC(=O)C1C(=O)c2ccccc2C1(C[N+](=O)[O-])c1ccccc1 (configuration not stated) | x | -1.1 | -52.0 | i | x | x | x
COC(=O)[C@@]12C[C@@H](CC(=O)NCCCN3CCCC3=O)C(=O)N(Cc3ccc4c(c3)OCO4)C1=CCC(C)(C)C2 | x | x | x | i | x | x | x
Cc1ncc([N+](=O)[O-])n1Cc1ccccc1 | 1.4 | 0.2 | -3.9 | i | 163.2 | x | x
c1ccc2[nH]c(CSc3nnc(-c4ccncc4)o3)nc2c1 | 0.2 | -6.5 | 70.2* | i | 219.4 | -29.6 | 9.7
CC(C)c1ccc(NC(=O)C2(C)Cc3c(-c4cccc(C(F)(F)F)c4)ccnc3O2)cc1 (configuration not stated) | x | 1.1 | -12.8 | i | x | x | x
N#CC(C#N)=C1NC2(CCCCC2)Cc2ccccc21 | -2.0 | 2.0 | -16.7 | i | 177.8 | x | x
